Test results as given in ChEMBL document CHEMBL1128256, “Synthesis, biological evaluation, and structure analysis of a series of new 1,5-anhydrohexitol nucleosides” (J Med Chem, 1995).
In brackets after ≈: the same amount, converted by molar mass.

Columns and labels:
[1] = system: E6SM; assay: Tested for the minimum inhibitory concentration required to reduce herpes simplex virus type 2 (HSV-2) strain 196 induced cytopathogenicity by 50%.; format: functional; conditions: Homo sapiens
Summary of the method: (§1)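 Inhibition of virus-induced cytopathogenicity in human embryonic skin-muscle (E6SM) fibroblasts seeded in 96-well trays. Viruses were HSV-1 (KOS, F, McIntyre), TK- HSV-1 B2006, TK-/TK+ HSV-1 clinical isolate VMW-1837 and HSV-2 (G, 196, Lyons). […] MCC is the lowest concentration giving microscopically detectable alteration of normal cell morphology; highest concentration tested was 400 µg/mL.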

[2] = system: E6SM; assay: Tested for the minimum inhibitory concentration required to reduce herpes simplex virus type 2 (HSV-2) strain G induced cytopathogenicity by 50%.; format: functional; conditions: Homo sapiens; summary of the method: as §1
[3] = system: E6SM; assay: Tested for the minimum inhibitory concentration required to reduce herpes simplex virus type 2 (HSV-2) strain Lyons induced cytopathogenicity by 50%.; format: functional; conditions: Homo sapiens; summary of the method: as §1
[4] = system: E6SM; assay: Tested for the minimum inhibitory concentration required to reduce herpes simplex virus type 1 (HSV-1) strain F induced cytopathogenicity by 50%.; format: functional; conditions: Homo sapiens; summary of the method: as §1
[5] = system: E6SM; assay: Tested for the minimum inhibitory concentration required to reduce herpes simplex virus type 1 (HSV-1) strain KOS induced cytopathogenicity by 50%.; format: functional; conditions: Homo sapiens; summary of the method: as §1
[6] = system: E6SM; assay: Tested for the minimum inhibitory concentration required to reduce herpes simplex virus type 1 (HSV-1) strain McIntyre induced cytopathogenicity by 50%.; format: functional; conditions: Homo sapiens; summary of the method: as §1
[7] = system: E6SM; assay: Tested for the minimum inhibitory concentration required to reduce vaccinia virus(VV) induced cytopathogenicity by 50%.; format: functional; conditions: Homo sapiens
[8] = system: E6SM; assay: Tested for the minimum inhibitory concentration required to reduce vesicular stomatitis virus(VSV) induced cytopathogenicity by 50%; format: functional; conditions: Homo sapiens
[9] = system: E6SM; assay: Tested for the minimum inhibitory concentration required to reduce herpes simplex virus type 1 (TK- / TK+ HSV-1) strain VMW-1837 induced cytopathogenicity by 50%.; format: functional; conditions: Homo sapiens; summary of the method: as §1
[10] = system: E6SM; assay: Tested for the minimum cytotoxic concentration required to cause a microscopically detectable alteration of normal cell morphology in human embryonic skin muscle (E6SM) fibroblast cell cultures.; format: functional; summary of the method: as §1
[11] = system: E6SM; assay: Tested for the minimum inhibitory concentration required to reduce thymidine kinase deficient herpes simplex virus type 1 (TK- HSV-1) strain B2006 induced cytopathogenicity by 50%.; format: functional; conditions: Homo sapiens; summary of the method: as §1
[12] = system: HEL; assay: Tested for the cytotoxic concentration, required to reduce cell growth by 50% in human embryonic lung (HEL) cells.; format: functional
Summary of the method: (§2)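 Virus plaque formation assay in human embryonic lung (HEL) cells seeded in 96-well trays. Targets were TK+ VZV (Oka, YS), TK- VZV (07/1, YS/R) and CMV (AD169, Davis). Value is the concentration that reduces plaque number by 50%. Cytotoxicity in HEL cells was taken as the concentration that reduces cell growth by 50%.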

[13] = system: HEL; assay: Tested for the inhibitory concentration required to reduce TK+ Varicella-Zoster virus (TK+ VZV) strain OKA plaque formation by 50%.; format: functional, cell-based; conditions: Homo sapiens
[14] = system: HEL; assay: Tested for the inhibitory concentration required to reduce TK+ Varicella-Zoster virus (TK+ VZV) strain YS plaque formation by 50%; format: functional, cell-based; conditions: Homo sapiens
[15] = system: HEL; assay: Tested for the inhibitory concentration required to reduce cytomegalovirus (CMV) strain AD-169 plaque formation by 50%.; format: functional, cell-based; conditions: Homo sapiens; summary of the method: as §2
[16] = system: HEL; assay: Tested for the inhibitory concentration required to reduce cytomegalovirus (CMV) strain Davis plaque formation by 50%.; format: functional, cell-based; conditions: Homo sapiens; summary of the method: as §2
[17] = system: HEL; assay: Tested for the inhibitory concentration required to reduce thymidine kinase deficient Varicella-Zoster virus (TK- VZV) strain 07/1 plaque formation by 50%.; format: functional, cell-based; conditions: Homo sapiens
[18] = system: HEL; assay: Tested for the inhibitory concentration required to reduce thymidine kinase deficient Varicella-Zoster virus (TK- VZV) strain YS/R plaque formation by 50%.; format: functional, cell-based; conditions: Homo sapiens
[19] = system: E6SM; assay: Tested for the minimum inhibitory concentration required to reduce thymidine kinase deficient herpes simplex virus type 1 (TK- / TK+ HSV-1) strain VMW-1837 induced cytopathogenicity by 50%.; format: functional; conditions: Homo sapiens; summary of the method: as §1
[20] = system: HEL; assay: Tested for the inhibitory concentration required to reduce thymidine kinase plus Varicella-Zoster virus (TKplus VZV) strain OKA plaque formation by 50%.; format: functional, cell-based; conditions: Homo sapiens; summary of the method: as §2
[21] = organism: Mus musculus; assay: Inhibition constant assumed to reflect the affinity for the transport site in mouse erythrocytes; format: functional
Summary of the method: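 Thymidine influx competition in erythrocytes from male B6D2F1 mice, 10% hematocrit in buffered saline, room temperature. [methyl-3H]thymidine at 0.1, 0.2, 0.5 and 1 mM, alone or with inhibitor at 0.053–1.05 mM. Influx stopped after 3 s with NBMPR. Pellets extracted in 5% perchloric acid and counted by scintillation. Zero-time trapping subtracted. Duplicate samples. Ki from Dixon plot.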

[22] = system: E6SM; assay: Tested for the minimum inhibitory concentration required to reduce herpes simplex virus type 1 (TK+ / TK- HSV-1) strain VMW-1837 induced cytopathogenicity by 50%.; format: functional; conditions: Homo sapiens; summary of the method: as §1

| Compound | MIC [1] [µg/mL] | MIC [2] [µg/mL] | MIC [3] [µg/mL] | MIC [4] [µg/mL] | MIC [5] [µg/mL] | MIC [6] [µg/mL] | MIC [7] [µg/mL] | MIC [8] [µg/mL] | MIC [9] [µg/mL] | MCC [10] [µg/mL] | MIC [11] [µg/mL] | CC50 [12] [µg/mL] | IC50 [13] [µg/mL] | IC50 [14] [µg/mL] | IC50 [15] [µg/mL] | IC50 [16] [µg/mL] | IC50 [17] [µg/mL] | IC50 [18] [µg/mL] | other results |
| --- | --- | --- | --- | --- | --- | --- | --- | --- | --- | --- | --- | --- | --- | --- | --- | --- | --- | --- | --- |
| Nc1ncnc2c1ncn2C[C@@H](CO)OCP(=O)(O)O | 0.07 (≈ 0.231 µM) | 0.02 (≈ 0.066 µM) | 0.1 (≈ 0.33 µM) | 0.2 (≈ 0.66 µM) | 0.2 (≈ 0.66 µM) | 2 (≈ 6.6 µM) | 0.7 (≈ 2.31 µM) | > 400 | 1 (≈ 3.3 µM) | > 400 | 1 (≈ 3.3 µM) |  |  |  |  |  |  |  |  |
| Nc1nc2c(ncn2COC(CO)CO)c(=O)[nH]1 [GANCICLOVIR] |  |  |  |  |  |  |  |  |  |  |  | > 200 | 0.02 (≈ 0.0784 µM) | 0.072 (≈ 0.282 µM) | 2.9 (≈ 11.4 µM) | 6.2 (≈ 24.3 µM) | 0.1 (≈ 0.392 µM) | 0.9 (≈ 3.53 µM) |  |
| Nc1nc(=O)n(C2COC(CO)C(O)C2)cc1I (centres undefined) | 20 (≈ 54.5 µM) | 7 (≈ 19.1 µM) | 20 (≈ 54.5 µM) | 0.7 (≈ 1.91 µM) | 2 (≈ 5.45 µM) | 2 (≈ 5.45 µM) | 150 (≈ 409 µM) | > 400 | 70 (≈ 191 µM) | > 400 | 300 (≈ 817 µM) | > 50 | > 40 | > 40 | > 40 | > 40 |  | 7.6 (≈ 20.7 µM) |  |
| Nc1nc2c(ncn2COCCO)c(=O)[nH]1 [ACYCLOVIR] |  |  |  |  |  |  |  |  |  |  |  | > 200 |  |  | 20 (≈ 88.8 µM) |  |  |  |  |
| Nc1nc(=O)n(C2COC(CO)C(O)C2)cc1F (centres undefined) |  | 2 (≈ 7.71 µM) |  |  | 0.2 (≈ 0.771 µM) |  | 0.2 (≈ 0.771 µM) | > 200 |  | > 400 | 0.07 (≈ 0.27 µM) | 2 (≈ 7.71 µM) |  | 3.5 (≈ 13.5 µM) | 0.9 (≈ 3.47 µM) | 0.5 (≈ 1.93 µM) | 5 (≈ 19.3 µM) | 7 (≈ 27 µM) | MIC [19]: 2 µg/mL (≈ 7.71 µM); IC50 [20]: 2.9 µg/mL |
| Nc1nc(N)c2ncn(C3COC(CO)C(O)C3)c2n1 (centres undefined) |  | 0.7 (≈ 2.5 µM) |  |  | 0.2 (≈ 0.714 µM) |  | 7 (≈ 25 µM) | > 200 | 0.7 (≈ 2.5 µM) | > 400 | 7 (≈ 25 µM) | 25 (≈ 89.2 µM) | 1.2 (≈ 4.28 µM) | 2 (≈ 7.14 µM) | 2 (≈ 7.14 µM) | 0.8 (≈ 2.85 µM) | 2.4 (≈ 8.56 µM) | 5 (≈ 17.8 µM) |  |
| CCc1cn(C2COC(CO)C(O)C2)c(=O)[nH]c1=O (centres undefined) |  | 0.4 (≈ 1.48 µM) |  |  | 0.02 (≈ 0.074 µM) |  | 200 (≈ 740 µM) |  | 0.4 (≈ 1.48 µM) | > 400 | > 400 | > 50 | > 50 | > 50 | > 50 | > 50 | > 50 | > 50 |  |
| O=c1[nH]c(=O)n(C2COC(CO)C(O)C2)cc1I (centres undefined) | 0.7 (≈ 1.9 µM) | 0.4 (≈ 1.09 µM) | 0.4 (≈ 1.09 µM) | 0.01 (≈ 0.0272 µM) | 0.02 (≈ 0.0543 µM) | 0.04 (≈ 0.109 µM) | 200 (≈ 543 µM) |  |  | > 400 | > 400 | > 50 | > 100 | > 100 | > 40 | > 40 | > 100 | > 100 | MIC [19]: 4 µg/mL (≈ 10.9 µM) |
| O=c1[nH]c(=O)n(C2COC(CO)C(O)C2)cc1/C=C/Br (centres undefined) | 70 (≈ 202 µM) | 150 (≈ 432 µM) | 70 (≈ 202 µM) | 2 (≈ 5.76 µM) | 0.4 (≈ 1.15 µM) | 0.4 (≈ 1.15 µM) |  |  | 70 (≈ 202 µM) | > 400 | > 100 | 50 (≈ 144 µM) | 1.4 (≈ 4.03 µM) | 1.4 (≈ 4.03 µM) | > 10 | 23 (≈ 66.3 µM) | 20 (≈ 57.6 µM) | 40 (≈ 115 µM) |  |
| O=c1ccn([C@H]2C[C@H](O)[C@@H](CO)O2)c(=O)[nH]1 [DEOXYURIDINE] |  |  |  |  |  |  |  |  |  |  |  |  |  |  |  |  |  |  | Ki [21]: 110 µM |
| Nc1nc(=O)n(C2COC(CO)C(O)C2)cc1Cl (centres undefined) | 300 (≈ 1090 µM) | 300 (≈ 1090 µM) | 300 (≈ 1090 µM) | 150 (≈ 544 µM) | 300 (≈ 1090 µM) | 300 (≈ 1090 µM) |  |  | 300 (≈ 1090 µM) | > 400 | > 400 | > 50 | 40 (≈ 145 µM) | > 40 | > 40 | > 40 | > 40 | > 40 |  |
| O=c1[nH]c(=O)n(C2COC(CO)C(O)C2)cc1F (centres undefined) | > 400 | > 400 | > 400 | > 400 | > 400 | > 400 |  |  |  | > 400 | > 400 | > 50 | 40 (≈ 154 µM) | > 40 | > 40 | > 40 | > 40 | 40 (≈ 154 µM) | MIC [22]: 300 µg/mL (≈ 1150 µM) |
